Series [1] concerns Caco-2. The series can be described thus: Caco-2 bi-directional permeability assay. The class given is in vitro ADME. (In general: Passage across Caco-2 layers is used to estimate intestinal permeability.)
Series [2] deals with bacterial reverse mutation. Briefly: Non-GLP in vitro bacterial reverse mutation. The class given is cell-based.
The target of series [3] is hERG channels (Homo sapiens, UniProt Q12809). The series can be described thus: hERG channel block. The class given is biochemical. Particulars: at a concentration of 10 μM or below. A general note: hERG is a cardiac potassium channel; its block is linked to QT prolongation.
The target in series [4] is MeV RdRp (Measles virus, UniProt P12576). Briefly: Plasmid-based mini-replicon luciferase assay of RdRp activity in BSR-T7/5 cells. The class given is cell-based. Particulars: 36 hours post-transfection; averages of three experiments. An outline of the steps: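 BSR-T7/5 cells were transfected with plasmids encoding MeV L, N and P plus a firefly luciferase minigenome reporter, then incubated with a range of test compound concentrations or vehicle. Luciferase activity in cell lysates was read 36 h post-transfection and expressed relative to vehicle-treated samples. Dose-response inhibition curves were generated from the mean of three experiments ± SD.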
A general note: Replicon systems follow genome replication, usually without infectious particles.

Sequence of MeV RdRp (P12576 whole entry): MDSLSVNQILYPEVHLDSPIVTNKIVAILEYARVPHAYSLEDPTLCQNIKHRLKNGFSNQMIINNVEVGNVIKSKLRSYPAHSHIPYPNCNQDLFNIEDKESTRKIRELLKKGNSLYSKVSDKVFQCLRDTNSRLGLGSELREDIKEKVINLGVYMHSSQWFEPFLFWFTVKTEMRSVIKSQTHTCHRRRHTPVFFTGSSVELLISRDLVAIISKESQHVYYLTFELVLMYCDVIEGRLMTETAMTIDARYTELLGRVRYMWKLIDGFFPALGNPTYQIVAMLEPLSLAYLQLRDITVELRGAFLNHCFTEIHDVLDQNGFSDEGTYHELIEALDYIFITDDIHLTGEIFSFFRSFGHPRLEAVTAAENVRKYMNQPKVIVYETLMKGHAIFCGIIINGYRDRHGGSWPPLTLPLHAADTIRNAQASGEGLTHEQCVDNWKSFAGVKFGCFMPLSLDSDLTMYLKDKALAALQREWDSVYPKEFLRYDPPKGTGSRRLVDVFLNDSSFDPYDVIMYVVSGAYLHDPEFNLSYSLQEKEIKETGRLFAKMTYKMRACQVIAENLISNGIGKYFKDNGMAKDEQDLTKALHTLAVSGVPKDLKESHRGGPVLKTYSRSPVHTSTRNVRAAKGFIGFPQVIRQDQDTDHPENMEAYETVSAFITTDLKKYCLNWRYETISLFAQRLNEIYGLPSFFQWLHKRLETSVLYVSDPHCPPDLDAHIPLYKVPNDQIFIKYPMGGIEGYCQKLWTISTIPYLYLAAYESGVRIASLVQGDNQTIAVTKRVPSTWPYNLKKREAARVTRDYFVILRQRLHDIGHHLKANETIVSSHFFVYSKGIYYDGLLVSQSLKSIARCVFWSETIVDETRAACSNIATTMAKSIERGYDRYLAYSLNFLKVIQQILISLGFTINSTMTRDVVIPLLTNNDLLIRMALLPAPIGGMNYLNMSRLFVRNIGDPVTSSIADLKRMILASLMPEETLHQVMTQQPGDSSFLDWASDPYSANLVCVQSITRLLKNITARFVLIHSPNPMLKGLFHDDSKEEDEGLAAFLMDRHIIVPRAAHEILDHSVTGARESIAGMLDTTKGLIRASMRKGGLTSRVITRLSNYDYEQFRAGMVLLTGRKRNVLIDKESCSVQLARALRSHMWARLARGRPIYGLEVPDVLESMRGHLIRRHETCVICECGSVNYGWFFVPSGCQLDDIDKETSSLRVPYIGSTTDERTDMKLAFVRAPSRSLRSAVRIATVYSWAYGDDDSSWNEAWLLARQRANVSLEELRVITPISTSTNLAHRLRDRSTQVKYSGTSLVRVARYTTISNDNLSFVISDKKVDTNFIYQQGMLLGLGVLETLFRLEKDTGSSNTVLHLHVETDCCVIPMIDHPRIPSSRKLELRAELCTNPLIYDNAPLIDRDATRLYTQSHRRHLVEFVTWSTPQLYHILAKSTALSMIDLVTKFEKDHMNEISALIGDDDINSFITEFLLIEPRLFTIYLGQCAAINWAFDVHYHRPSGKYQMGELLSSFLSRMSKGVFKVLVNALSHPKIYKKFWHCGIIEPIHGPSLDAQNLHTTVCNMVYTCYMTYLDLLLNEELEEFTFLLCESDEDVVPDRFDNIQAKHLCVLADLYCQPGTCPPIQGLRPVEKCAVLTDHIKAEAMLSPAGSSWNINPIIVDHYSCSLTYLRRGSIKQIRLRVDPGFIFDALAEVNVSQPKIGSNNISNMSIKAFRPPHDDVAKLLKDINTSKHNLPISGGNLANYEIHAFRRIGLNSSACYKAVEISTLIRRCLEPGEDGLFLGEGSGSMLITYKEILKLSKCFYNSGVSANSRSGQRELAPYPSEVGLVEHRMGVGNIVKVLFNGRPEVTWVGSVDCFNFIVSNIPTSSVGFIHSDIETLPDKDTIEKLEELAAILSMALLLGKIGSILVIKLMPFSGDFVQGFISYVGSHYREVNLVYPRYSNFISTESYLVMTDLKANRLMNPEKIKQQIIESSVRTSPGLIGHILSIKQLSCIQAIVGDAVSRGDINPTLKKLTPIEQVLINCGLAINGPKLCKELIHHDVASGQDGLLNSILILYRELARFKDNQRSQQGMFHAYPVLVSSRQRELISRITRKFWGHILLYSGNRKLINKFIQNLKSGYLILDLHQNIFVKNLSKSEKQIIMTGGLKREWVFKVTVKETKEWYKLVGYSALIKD
Sequence of MeV RdRp (P03422 whole entry, further chain): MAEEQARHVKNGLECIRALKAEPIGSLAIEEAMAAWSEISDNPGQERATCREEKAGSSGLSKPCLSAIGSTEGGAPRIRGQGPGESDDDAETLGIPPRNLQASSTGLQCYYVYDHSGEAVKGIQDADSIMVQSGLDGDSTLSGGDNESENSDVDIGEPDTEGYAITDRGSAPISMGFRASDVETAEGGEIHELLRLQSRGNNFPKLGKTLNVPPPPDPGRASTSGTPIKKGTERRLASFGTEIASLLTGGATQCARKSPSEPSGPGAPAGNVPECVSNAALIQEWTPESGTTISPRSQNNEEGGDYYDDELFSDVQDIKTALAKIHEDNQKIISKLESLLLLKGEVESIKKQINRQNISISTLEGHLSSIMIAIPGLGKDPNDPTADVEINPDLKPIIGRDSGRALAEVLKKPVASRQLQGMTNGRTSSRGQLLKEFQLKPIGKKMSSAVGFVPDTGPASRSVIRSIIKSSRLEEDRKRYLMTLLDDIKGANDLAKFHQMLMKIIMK
Sequence of hERG channels (Q12809 whole entry): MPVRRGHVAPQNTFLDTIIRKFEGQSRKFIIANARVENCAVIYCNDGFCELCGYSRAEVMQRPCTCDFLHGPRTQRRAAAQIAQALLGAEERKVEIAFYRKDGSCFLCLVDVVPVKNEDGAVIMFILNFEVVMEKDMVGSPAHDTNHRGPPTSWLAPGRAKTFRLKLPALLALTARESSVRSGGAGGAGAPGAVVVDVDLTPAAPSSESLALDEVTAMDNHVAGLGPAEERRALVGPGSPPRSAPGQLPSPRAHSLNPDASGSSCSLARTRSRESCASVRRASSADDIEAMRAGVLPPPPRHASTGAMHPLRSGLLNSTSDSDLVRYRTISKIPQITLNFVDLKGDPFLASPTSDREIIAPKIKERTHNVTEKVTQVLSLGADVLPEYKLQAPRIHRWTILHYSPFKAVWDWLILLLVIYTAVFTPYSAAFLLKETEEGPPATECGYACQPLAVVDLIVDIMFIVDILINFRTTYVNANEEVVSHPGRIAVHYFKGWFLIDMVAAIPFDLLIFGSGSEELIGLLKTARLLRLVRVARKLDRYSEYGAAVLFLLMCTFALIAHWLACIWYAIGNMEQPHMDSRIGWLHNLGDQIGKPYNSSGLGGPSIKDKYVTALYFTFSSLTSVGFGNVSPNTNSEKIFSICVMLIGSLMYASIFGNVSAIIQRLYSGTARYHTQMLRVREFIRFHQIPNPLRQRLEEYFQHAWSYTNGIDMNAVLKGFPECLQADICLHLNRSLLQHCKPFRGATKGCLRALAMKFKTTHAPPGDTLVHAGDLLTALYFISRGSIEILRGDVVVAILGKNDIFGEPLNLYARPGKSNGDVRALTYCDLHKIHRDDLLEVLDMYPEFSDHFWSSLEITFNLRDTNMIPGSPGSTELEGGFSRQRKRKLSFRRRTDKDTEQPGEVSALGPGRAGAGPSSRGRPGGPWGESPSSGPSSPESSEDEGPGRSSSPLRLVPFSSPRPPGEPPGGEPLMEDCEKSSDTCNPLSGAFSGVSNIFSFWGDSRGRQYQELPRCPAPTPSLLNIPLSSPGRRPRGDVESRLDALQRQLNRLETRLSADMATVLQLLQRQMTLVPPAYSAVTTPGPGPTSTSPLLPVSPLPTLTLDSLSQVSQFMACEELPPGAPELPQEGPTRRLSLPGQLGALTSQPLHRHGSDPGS

Consider `Cn1nc(C(F)(F)F)cc1C(=O)Nc1ccc(S(=O)(=O)N2CCCCC2)cc1` [Compound 2], for which the permeability result in series [1] is listed as “high permeability”. Moreover, the “mutagenicity (Ames)” value in series [2] is on record as “non-mutagenic”. The hERG channel block result in series [3] is listed as “did not block”. In addition, the “inhibition of viral RdRp activity (relative luciferase activity)” value in series [4] is recorded as “dose-dependent inhibition”.
Consider `Cn1nc(C(F)(F)F)cc1C(=O)Nc1ccc(S(=O)(=O)N2CCCC[C@H]2CCN2CCOCC2)cc1` [Compound 2o, (S)-1-methyl-N-(4-((2-(2-morpholinoethyl)piperidin-1-yl)sulfonyl)phenyl)-3-(trifluoromethyl)-1H-pyrazole-5-carboxamid], for which, in series [1], the permeability entry is “high permeability”. Also, the “inhibition of viral RdRp activity (relative luciferase activity)” value in series [4] is “dose-dependent inhibition”.
